Measured values published in ChEMBL document CHEMBL4622976, “Development of pH/Glutathione-Responsive Theranostic Agents Activated by Glutathione S-Transferase π for Human Colon Cancer” (J Med Chem, 2020).
Values belong to the compound of their own block, whether it stands above or below them. Active and inactive are the calls of the source. The calls are words filed in the database; no cut-off is given here.

Legend:
[1] = Cytotoxicity against human CCD-841 cells by MTT assay; type: cell-based
Outline: (§1)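 MTT assay. Cells were grown in DMEM/RPMI 1640 with 10% FBS, penicillin and streptomycin at 37 °C under 5% CO2. After a PBS wash, cells got 0.5 mg/mL MTT for 3 h at 37 °C. Formazan was dissolved in DMSO and absorbance read at 570 nm. Inhibition was expressed as a percentage and IC50 calculated. Means ± SD come from three separate experiments.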

[2] = Antiproliferative activity against rat 9L-2 cells by MTT assay; type: functional, cell-based; outline: as §1
HepG2 = test: Antiproliferative activity against human HepG2 cells by MTT assay; type: functional, cell-based; outline: as §1
HT-29 [3] = test: Antiproliferative activity against human HT-29 cells by MTT assay; type: functional, cell-based; outline: as §1
[4] = Dissociation constant, pKa of the compound; type: physicochemical
HT-29 [5] = test: Induction of apoptosis in human HT-29 cells at 2.5 uM incubated for 72 hrs by FITC-AnnexinV/PI staining based flow cytometry relative to control; type: functional
Outline: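 HT29 cells were cultured 12 h, then exposed to compound (0.4, 1.0, 2.5 µM) or vehicle for 72 h. Harvested cells were stained with Annexin V and PI, and apoptotic cell percentages measured by flow cytometry. Means ± SD come from three separate experiments.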

HT-29 [6] = test: Induction of apoptosis in human HT-29 cells assessed as reduction in Bcl2 protein level at 2.5 uM incubated for 72 hrs by Western blot analysis; type: functional, cell-based
Outline: (§2)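 HT29 cells (1.5×10^5/mL) were treated for 72 h and lysed. Lysate (0.05 mg/lane) was run on 12% SDS-PAGE and transferred to nitrocellulose. After blocking in 5% non-fat milk, blots were probed for Bax, Bcl-2, cleaved caspase-3, cleaved PARP, LC3, p62 and beclin-1. Levels were normalised to β-actin, and means ± SD taken from three independent assays.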

HT-29 [7] = test: Induction of autophagy in human HT-29 cells assessed as increase in LC3-II protein level at 2.5 uM incubated for 72 hrs by Western blot analysis; type: functional, cell-based; outline: as §2
HT-29 [8] = test: Induction of autophagy in human HT-29 cells assessed as reduction in p62 protein level at 2.5 uM incubated for 72 hrs by Western blot analysis; type: functional, cell-based
Outline: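 HT29 cells (1.5×10^5/mL) exposed to compound or vehicle for 72 h, then lysed. Lysates (0.05 mg/lane) run on 12% SDS-PAGE, transferred to nitrocellulose, blocked with 5% non-fat milk and probed for LC3, p62, beclin-1 and β-actin. Bands quantified relative to β-actin, with LC3-II/LC3-I ratio also calculated; means ± SD from three independent assays.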

HT-29 [9] = test: Induction of apoptosis in human HT-29 cells assessed as increase in cleaved caspase-3 protein level at 2.5 uM incubated for 72 hrs by Western blot analysis; type: functional, cell-based; outline: as §2
HT-29 [10] = test: Antitumor activity against human HT-29 cells xenografted in nude BALB/c mouse assessed as tumor weight level at 40 mg/kg, ip dosed every day for 21 days (reference value: 1.49 +/- 0.27 g); type: functional
HT-29 [11] = test: Induction of apoptosis in human HT-29 cells assessed as increase in Bax protein level at 2.5 uM incubated for 72 hrs by Western blot analysis; type: functional, cell-based; outline: as §2
HT-29 [12] = test: Antitumor activity against human HT-29 cells xenografted in nude BALB/c mouse assessed as reduction in tumor volume at 40 mg/kg, ip dosed every day for 21 days; type: functional, organism-based
HT-29 [13] = test: Induction of apoptosis in human HT-29 cells assessed as increase in cleaved PARP protein level at 2.5 uM incubated for 72 hrs by Western blot analysis; type: functional, cell-based; outline: as §2
HT-29 [14] = test: Induction of autophagy in human HT-29 cells assessed as increase in Beclin-1 protein level at 2.5 uM incubated for 72 hrs by Western blot analysis; type: functional, cell-based; outline: as §2
HT-29 [15] = test: Induction of apoptosis in human HT-29 cells assessed as reduction in Bcl2 protein level at 10 uM incubated for 72 hrs by Western blot analysis; type: functional, cell-based
Outline: (§3)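 HT29 cells (1.5 × 10^5/mL) treated 72 h with compound or vehicle. Lysates loaded at 0.05 mg/lane on 12% SDS-PAGE, transferred to nitrocellulose, blocked in 5% non-fat milk. Probed with antibodies to Bax, Bcl-2, cleaved caspase-3, cleaved PARP, LC3, p62 and beclin-1. Bands quantified relative to β-actin; three independent assays, means ± SD.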

HT-29 [16] = test: Induction of apoptosis in human HT-29 cells assessed as increase in cleaved PARP protein level at 10 uM incubated for 72 hrs by Western blot analysis; type: functional, cell-based; outline: as §3
HT-29 [17] = test: Induction of autophagy in human HT-29 cells assessed as increase in Beclin-1 protein level at 10 uM incubated for 72 hrs by Western blot analysis; type: functional, cell-based; outline: as §3
HT-29 [18] = test: Induction of apoptosis in human HT-29 cells assessed as increase in Bax protein level at 10 uM incubated for 72 hrs by Western blot analysis; type: functional, cell-based; outline: as §3
HT-29 [19] = test: Induction of autophagy in human HT-29 cells assessed as increase in LC3-II protein level at 10 uM incubated for 72 hrs by Western blot analysis; type: functional, cell-based; outline: as §3
HT-29 [20] = test: Induction of apoptosis in human HT-29 cells at 10 uM incubated for 72 hrs by FITC-AnnexinV/PI staining based flow cytometry relative to control; type: functional
Outline: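 HT29 cells cultured 12 h, then exposed to compound or vehicle for 72 h. Harvested cells stained with Annexin V plus a viability dye for 15 min at 37 °C. Percentage of apoptotic cells determined by flow cytometry; means ± SD from three separate experiments, compared with control.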

HT-29 [21] = test: Induction of apoptosis in human HT-29 cells assessed as increase in cleaved caspase-3 protein level at 10 uM incubated for 72 hrs by Western blot analysis; type: functional, cell-based; outline: as §3
HT-29 [22] = test: Induction of autophagy in human HT-29 cells assessed as reduction in p62 protein level at 10 uM incubated for 72 hrs by Western blot analysis; type: functional, cell-based; outline: as §3

IC50 (HepG2): 2.69 µM
IC50 (HT-29 [3]): 1.45 µM
pKa [4]: 5.3
SMILES: COc1cc(-c2nc(N(C(=O)OCC3=CCCCC3=O)C(=O)OCC3=CCCCC3=O)cc3c2[nH]c2ccccc23)cc(OC)c1OC
IC50 [1]: 28.1 µM
IC50 [2]: 4.85 µM

IC50 (HepG2): 5.93 µM
IC50 (HT-29 [3]): 4.37 µM
SMILES: C/C=C/C(=O)OCC1=CCCCC1=O
Activity (HT-29 [5]): 28.8%
IC50 [1]: 7.83 µM
IC50 [2]: 7.79 µM
Activity (HT-29 [6]): Active
Activity (HT-29 [7]): Active
Activity (HT-29 [8]): Active
Activity (HT-29 [9]): Active
Activity (HT-29 [10]): 0.81 g
Activity (HT-29 [11]): Active
Activity (HT-29 [12]): Active
Activity (HT-29 [13]): Active
Activity (HT-29 [14]): Active

IC50 (HepG2): 17.1 µM
IC50 (HT-29 [3]): 13.5 µM
SMILES: COc1cc(-c2nc(N)cc3c2[nH]c2ccccc23)cc(OC)c1OC

SMILES: COc1ccc2c(c1)[nH]c1c(C)nccc12 [HARMINE]
Activity (HT-29 [15]): Active
IC50 [1]: > 50 µM
IC50 [2]: 47.8 µM
IC50 (HepG2): 49.6 µM
Activity (HT-29 [16]): Active
Activity (HT-29 [17]): Active
Activity (HT-29 [18]): Active
Activity (HT-29 [19]): Active
IC50 (HT-29 [3]): 41.8 µM
Activity (HT-29 [20]): 20.9%
Activity (HT-29 [21]): Active
Activity (HT-29 [22]): Active
